# Experimental data taken from article PMC3447998 (Biochemistry, 2012).
# Entries after “also recorded” stand apart in the source; their conditions may differ.
# B1: TSNAX protein: protein with SNK-N-terminus (protein, UniProt Q99598 1-290, looked up)
# Translin-associated protein X: MSNKEGSGGFRKRKHDNFPHNQRREGKDVNSSSPVMLAFKSFQQELDARHDKYERLVKLSRDITVESKRTIFLLHRITSAPDMEDILTESEIKLDGVRQKIFQVAQELSGEDMHQFHRAITTGLQEYVEAVSFQHFIKTRSLISMDEINKQLIFTTEDNGKENKTPSSDAQDKQFGTWRLRVTPVDYLLGVADLTGELMRMCINSVGNGDIDTPFEVSQFLRQVYDGFSFIGNTGPYEVSKKLYTLKQSLAKVENACYALKVRGSEIPKHMLADVFSVKTEMIDQEEGIS
# B2: ENSA protein: protein with SQK-N-terminus (protein, UniProt O43768 2-121, looked up)
# Alpha-endosulfine: SQKQEEENPAEETGEEKQDTQEKEGILPERAEEAKLKAKYPSLGQKPGGSDFLMKRLQKGQKYFDSGDYNMAKAKMKNKQLPSAGPDKNLVTGDHIPTPQDLPQRKSSLVTSKLAGGQVE
# B3: Mina53: possesses a potential N-terminal methylation motif, MPKKAKPT (protein)
# chain: MPKKAKPTGSGKEEGPAPCKQMKLEAAGGPSALNFDSPSSLFESLISPIKTETFFKEFWEQKPLLIQRDDPALATYYGSLFKLTDLKSLCSRGMYYGRDVNVCRCVNGKKKVLNKDGKAHFLQLRKDFDQKRATIQFHQPQRFKDELWRIQEKLECYFGSLVGSNVYITPAGSQGLPPHYDDVEVFILQLEGEKHWRLYHPTVPLAREYSVEAEERIGRPVHEFMLKPGDLLYFPRGTIHQADTPAGLAHSTHVTISTYQNNSWGDFLLDTISGLVFDTAKEDVELRTGIPRQLLLQVESTTVATRRLSGFLRTLADRLEGTKELLSSDMKKDFIMHRLPPYSAGDGAELSTPGGKLPRLDSVVRLQFKDHIVLTVLPDQDQSDEAQEKMVYIYHSLKNSRETHMMGNEEETEFHGLRFPLSHLDALKQIWNSPAISVKDLKLTTDEEKESLVLSLWTECLIQVV
# B4: MLC9: Myosin Light Chain isoform (protein)
# chain: MSSKRAKAKTTKKRPQRATSNVFAMFDQSQIQEFKEAFNMIDQNRDGFIDKEDLHDMLASLGKNPTDEYLEGMMSEAPGPINFTMFLTMFGEKLNGTDPEDVIRNAFACFDEEASGFIHEDHLRELLTTMGDRFTDEEVDEMYREAPIDKKGNFNYVEFTRILKHGAKDKDD
# modifications: 100% N-terminally acetylated (by MS); left off: FLAG, C-terminal, kept
# B5: PTPCAAX2: protein tyrosine phosphatase PTPCAAX2 (protein, UniProt Q12974 1-164, looked up)
# Protein tyrosine phosphatase …: MNRPAPVEISYENMRFLITHNPTNATLNKFTEELKKYGVTTLVRVCDATYDKAPVEKEGIHVLDWPFDDGAPPPNQIVDDWLNLLKTKFREEPGCCVAVHCVAGLGRAPVLVALALIECGMKYEDAVQFIRQKRRGAFNSKQLLYLEKYRPKMRLRFRDTNGHC
# B6: RCC1-FLAG: FLAG-tagged RCC1, possesses a S-P-K motif (protein)
# chain: SPKRIAKRRSPPADAIPKSKKVKVSHRSHSTEPGLVLTLGQGDVGQLGLGENVMERKKPALVSIPEDVVQAEAGGMHTVCLSKSGQVYSFGCNDEGALGRDTSVEGSEMVPGKVELQEKVVQVSAGDSHTAALTDDGRVFLWGSFRDNNGVIGLLEPMKKSMVPVQVQLDVPVVKVASGNDHLVMLTADGDLYTLGCGEQGQLGRVPELFANRGGRQGLERLLVPKCVMLKSRGSRGHVRFQDAFCGAYFTFAISHEGHVYGFGLSNYHQLGTPGTESCFIPQNLTSFKNSTKSWVGFSGGQHHTVCMDSEGKAYSLGRAEYGRLGLGEGAEEKSIPTLISRLPAVSSVACGASVGYAVTKDGRVFAWGMGTNYQLGTGQDEDAWSPVEMMGKQLENRVVLSVSSGGQHTVLLVKDKEQS
# modifications: left off: FLAG, C-terminal, kept
# Key:
# [1] = test system: N-terminus of protein; conditions: yeast and mammals; ref [24],[25]; cited from earlier work
# [2] = test system: endogenous NRMT (293LT cells); assay: Co-precipitation of endogenous NRMT with FLAG-tagged substrate proteins; type: binding; conditions: C-terminally FLAG-tagged protein expressed in 293LT cells
# Summary of the method: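 C-terminally FLAG-tagged RCC1 or VRK2 expressed in 293LT cells, immunoprecipitated with anti-FLAG, and run on 10% polyacrylamide gel with Coomassie staining. On-bead material washed 3× with 100 mM ammonium bicarbonate (pH 8.0), then reduced, carbamidomethylated and digested with endoproteinase Glu-C (enzyme:protein 1:20). Peptides acidified to pH 3.5 and analysed by nano-LC-MS on C18 capillary columns.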
# [3] = test system: FLAG-tagged NRMT; assay: Co-precipitation of endogenous proteins with FLAG-tagged NRMT; type: binding; conditions: FLAG-tagged NRMT expressed in 293LT cells; Coomassie-stained gel
# Summary of the method: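 NRMT carrying a C-terminal FLAG tag was expressed in 293LT cells. Endogenous partner proteins were co-immunoprecipitated with it. Immunoprecipitates were resolved on a 10% polyacrylamide gel and stained with Coomassie blue.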
# [4] = test system: N-terminus of protein expressed in 293LT cells; type: cell-based; conditions: MS
# Summary of the method: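 FLAG-tagged constructs were transfected into 293LT cells by calcium phosphate and immunoprecipitated on anti-FLAG beads. Bead-bound protein was reduced, carbamidomethylated and Glu-C digested (1:20). Peptides went to nanoflow reverse-phase HPLC-microESI with a high-resolution MS scan, then 5–10 data-dependent CAD/ETD MS2 scans. Spectra were interpreted manually. Each form's summed extracted-ion-chromatogram area over all charge states was divided by the peptide's total area.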
# [5] = test system: N-terminal methylation in mouse spleen; conditions: mouse spleen lysate/extract, MS
# Summary of the method: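 Proteins from mouse spleen extract were immunoprecipitated with anti-me3-SPK antibody. On-bead samples were washed in 100 mM ammonium bicarbonate pH 8.0, reduced, carbamidomethylated and digested with Glu-C (1:20). Peptides were analysed by nanoflow reverse-phase HPLC with CAD/ETD tandem MS. N-terminal modifications were assigned by manual interpretation of the spectra.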
Molecule,N-terminal acetylation reported (in words) [1],capture / co-precipitation of endogenous NRMT (in words) [2],also measured
B1,reported to be N-terminally acetylated,–,–
B2,reported to be N-terminally acetylated,–,–
B3,–,unable to capture endogenous NRMT,"co-precipitation with FLAG-tagged NRMT (in words) [3]: co-precipitates; also recorded: co-precipitated with FLAG-tagged NRMT; cleavage of the initial Met residue ([4]; both samples, data not shown): 100%"
B4,–,cannot IP endogenous NRMT,"N-terminal modification (in words) ([4]; 293LT cells, immunoprecipitated protein): not N-terminally methylated; N-terminal acetylation ([4]; over-expressed in 293LT cells): 100%; N-terminal methylation in vivo (in words) [5]: methylated at the N-terminus in vivo; also recorded: N-terminally methylated"
B5,reported to be N-terminally acetylated,–,–
B6,–,efficiently captured endogenous NRMT,capture / co-precipitation of endogenous NRMT (in words) ([2]; listed as RCC1): NRMT is co-precipitated
